Assays:
[1] = test system: Mus musculus; assay: Effect on plasma ALT level in CCl4-induced BALB/c mouse model of liver fibrosis at 5 to 15 mg/kg, po administered once daily at week 4 to 6; assay type: ADME, organism-based; conditions: in vivo
Summary of the method: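 CCl4 liver fibrosis in female BALB/c mice: CCl4 i.p. (1 mL/kg 25% in olive oil) twice weekly for 6 weeks, sacrifice 48 h after final injection. Oral once-daily dosing weeks 1-6 or weeks 4-6; imatinib 50 mg/kg daily weeks 1-6. ALT and AST measured in plasma.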

[2] = Stability in dog plasma assessed as half life; assay type: ADME, cell-free, Canis lupus familiaris
[3] = molecular target: T1, Lysyl oxidase homolog 1 (Homo sapiens, UniProt Q08397); assay: Inhibition of recombinant human LOXL1 using putrescine as substrate preincubated with enzyme for 30 mins followed by substrate addition and measured every 2.5 mins for 30 mins by Amplex-Red oxidation assay
T1 sequence (Q08397 whole entry): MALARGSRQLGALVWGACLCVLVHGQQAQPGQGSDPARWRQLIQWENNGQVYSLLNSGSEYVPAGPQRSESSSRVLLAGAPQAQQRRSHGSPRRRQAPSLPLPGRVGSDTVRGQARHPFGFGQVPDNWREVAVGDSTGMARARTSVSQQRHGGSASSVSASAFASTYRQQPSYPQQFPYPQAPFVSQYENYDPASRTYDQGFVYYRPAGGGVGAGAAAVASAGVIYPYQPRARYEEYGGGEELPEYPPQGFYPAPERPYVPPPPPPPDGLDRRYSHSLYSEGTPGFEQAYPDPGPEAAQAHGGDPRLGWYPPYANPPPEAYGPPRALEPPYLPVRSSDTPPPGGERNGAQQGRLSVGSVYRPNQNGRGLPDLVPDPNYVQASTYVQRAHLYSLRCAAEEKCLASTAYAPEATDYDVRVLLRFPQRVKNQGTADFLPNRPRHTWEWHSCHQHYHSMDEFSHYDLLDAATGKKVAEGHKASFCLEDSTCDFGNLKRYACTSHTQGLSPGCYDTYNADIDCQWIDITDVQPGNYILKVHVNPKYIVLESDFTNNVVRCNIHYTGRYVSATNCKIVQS
Summary of the method: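 Recombinant human LOXL1 expressed and purified from cDNA; 30 min preincubation with compound at 37 °C in urea/borate buffer, then Amplex Red/HRP with 10 mM putrescine; H2O2 fluorescence read every 2.5 min for 30 min at 37 °C.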

[4] = molecular target: T2, Lysyl oxidase homolog 4 (Homo sapiens, UniProt Q96JB6); assay: Inhibition of recombinant human LOXL4 using putrescine as substrate preincubated with enzyme for 30 mins followed by substrate addition and measured every 2.5 mins for 30 mins by Amplex-Red oxidation assay
T2 sequence (Q96JB6 whole entry): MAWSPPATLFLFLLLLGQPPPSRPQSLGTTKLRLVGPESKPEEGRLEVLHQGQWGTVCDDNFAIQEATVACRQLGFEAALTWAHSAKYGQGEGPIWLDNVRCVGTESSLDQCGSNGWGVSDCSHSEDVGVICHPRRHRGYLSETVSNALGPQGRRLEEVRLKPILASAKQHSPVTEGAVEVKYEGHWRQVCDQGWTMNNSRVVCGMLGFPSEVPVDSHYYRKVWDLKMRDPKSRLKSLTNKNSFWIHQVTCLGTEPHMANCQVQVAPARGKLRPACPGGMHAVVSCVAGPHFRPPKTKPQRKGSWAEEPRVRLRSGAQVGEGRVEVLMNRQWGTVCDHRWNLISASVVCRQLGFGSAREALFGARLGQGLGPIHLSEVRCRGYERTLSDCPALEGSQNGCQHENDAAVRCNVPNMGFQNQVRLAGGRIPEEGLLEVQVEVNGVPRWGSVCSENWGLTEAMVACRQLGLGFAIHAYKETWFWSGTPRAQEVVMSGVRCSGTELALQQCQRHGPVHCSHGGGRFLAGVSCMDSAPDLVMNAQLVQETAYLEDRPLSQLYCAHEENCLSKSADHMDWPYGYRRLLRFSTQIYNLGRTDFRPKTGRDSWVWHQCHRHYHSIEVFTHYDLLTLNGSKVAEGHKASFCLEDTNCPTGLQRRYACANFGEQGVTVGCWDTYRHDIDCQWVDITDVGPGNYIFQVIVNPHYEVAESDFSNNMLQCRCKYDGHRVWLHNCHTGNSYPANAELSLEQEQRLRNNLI
Summary of the method: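 Recombinant human LOXL3 or LOXL4 preincubated 30 min at 37 °C with compound in 1.2 M urea/50 mM borate pH 8.2, then Amplex Red (120 µM)/HRP (1.5 U/mL) with 2 mM putrescine; fluorescence read every 2.5 min for 30 min.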

[5] = Protein binding in rat plasma; assay type: ADME, cell-free; conditions: read-out: PPB (converted)
[6] = Stability in dog plasma assessed as half life
[7] = Stability in rat microsomes assessed as half life; assay type: ADME, Microsome
[8] = molecular target: T3, Lysyl oxidase homolog 2 (Homo sapiens, UniProt Q9Y4K0); assay: Time-dependent inhibition of recombinant human C-terminal His-tagged […] (1-774 residues) expressed in mouse myeloma cells assessed as apparent inhibition constant using putrescine as substrate by kitz-wilson plot analysis
T3 sequence (Q9Y4K0 whole entry): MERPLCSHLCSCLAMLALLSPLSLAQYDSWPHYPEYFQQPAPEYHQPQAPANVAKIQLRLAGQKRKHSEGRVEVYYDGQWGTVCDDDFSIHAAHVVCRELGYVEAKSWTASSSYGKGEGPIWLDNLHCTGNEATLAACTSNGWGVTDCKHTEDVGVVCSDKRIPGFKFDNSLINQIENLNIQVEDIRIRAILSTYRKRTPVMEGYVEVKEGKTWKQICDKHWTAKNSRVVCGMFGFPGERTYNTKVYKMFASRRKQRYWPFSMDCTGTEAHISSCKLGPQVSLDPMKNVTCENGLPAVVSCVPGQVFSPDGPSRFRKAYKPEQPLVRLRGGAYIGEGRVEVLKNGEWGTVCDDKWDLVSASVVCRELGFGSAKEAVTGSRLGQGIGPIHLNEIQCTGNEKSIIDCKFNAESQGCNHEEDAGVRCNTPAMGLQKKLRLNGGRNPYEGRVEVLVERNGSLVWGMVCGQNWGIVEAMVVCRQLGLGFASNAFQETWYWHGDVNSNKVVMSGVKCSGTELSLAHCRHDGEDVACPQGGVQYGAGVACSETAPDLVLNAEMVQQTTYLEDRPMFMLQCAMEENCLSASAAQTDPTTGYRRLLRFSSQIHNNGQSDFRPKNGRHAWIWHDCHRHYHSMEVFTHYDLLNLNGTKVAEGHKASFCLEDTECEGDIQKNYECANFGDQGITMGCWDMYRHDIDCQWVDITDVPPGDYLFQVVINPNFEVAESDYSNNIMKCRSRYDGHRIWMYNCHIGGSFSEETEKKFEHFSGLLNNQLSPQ
Summary of the method: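 Recombinant human LOXL2 preincubated with inhibitor for varying times at 37 °C, then 5 mM putrescine added with 120 µM Amplex Red and 1.5 U/mL HRP. Buffer was 1.2 M urea, 50 mM sodium borate, pH 8.2. Fluorescence read every 2.5 min for 30 min. Apparent Ki and kinact derived by Kitz–Wilson analysis.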

[9] = Stability in human microsomes assessed as half life; assay type: ADME, Microsome
[10] = Protein binding in dog plasma; assay type: ADME, cell-free, Canis lupus familiaris; conditions: read-out: PPB (converted)

half-life [2] | IC50 [3] | IC50 [4] | fraction unbound [5] | half-life [6] | half-life [7] | Ki [8] | half-life [9] | fraction unbound [10] | SMILES | Activity [1]
– | – | – | – | – | – | – | – | – | CCOC(=O)c1ccc2c(c1)c(-c1cccc(S(=O)(=O)N(C)C)c1)c(C)n2C/C(F)=C/CN.Cl | Non-Toxic
> 120 min | 2260 nM | 280 nM | 0.12 | > 120 min | > 90 min | 83 nM | > 90 min | 0.14 | Cc1c(-c2cccc(S(=O)(=O)N(C)C)c2)c2cc(C(=O)O)ccc2n1C/C(F)=C/CN.Cl | –

Reference: ChEMBL document CHEMBL4321820, “Identification and Optimization of Mechanism-Based Fluoroallylamine Inhibitors of Lysyl Oxidase-like 2/3” (J Med Chem, 2019)
